pIC50: −log10 of the molar value. The source made the active and inactive calls. No cut-off for these calls is given here.
Columns and labels:
HepG2 [1] = test: Cell cycle arrest in human HepG2 cells assessed as accumulation at G2/M phase at 4 uM after 24 hrs using propidium iodide by Flow cytometry; type: functional, cell-based
Procedure, shortened: (§1)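 HepG2 cells synchronised by 24 h serum starvation, then treated 24 h at 1, 2 or 4 µM. Cells fixed overnight in 70% ethanol at 4 °C and stained 15 min at 37 °C in the dark with hypotonic PI solution (0.1% sodium citrate, 0.1% Triton X-100, 0.05 mg/ml PI, 0.01 mg/ml RNase). DNA content measured by flow cytometry.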

HepG2 [2] = test: Antiproliferative activity against human HepG2 cells after 24 hrs by MTT assay; type: functional, cell-based; conditions: HepG2, 24 h
Procedure, shortened: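 Tetrazolium MTT viability test; cells exposed to compound 24 h, absorbance read at 570 nm. Survival ratio = A treated / A control × 100%; IC50 is the concentration giving 50% loss of viability. Eight concentrations in two-fold dilutions, triplicate wells, mean of two separate experiments. Compounds dissolved in DMSO (0.01 mol/L stock); control wells received medium only.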

HepG2 [3] = test: Induction of apoptosis in human HepG2 cells assessed as late apoptotic cells at 1 uM after 24 hrs using annexin V-propidium iodide staining by flow cytometry (reference value: 3.4%); type: functional
HepG2 [4] = test: Induction of apoptosis in human HepG2 cells assessed as nuclear condensation at 1 to 4 uM after 24 hrs using DAPI staining by fluorescent microscopy; type: functional, cell-based
Procedure, shortened: (§2)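 HepG2 cells seeded at 1 × 10⁵ cells/well and treated 24 h at 1, 2 or 4 µM. Living cells first viewed under inverted light microscope (×200). Cells then fixed 20 min in 4% paraformaldehyde, stained 10 min with DAPI (1 mg/ml) and examined by fluorescence microscopy (×400, 340 nm excitation) for nuclear changes and apoptotic bodies.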

[5] = test system: Heps hepatoma (Mus musculus); test: Antitumor activity against murine Heps hepatoma cells transplanted in Kunming mouse assessed as tumor growth inhibition at 25 mg/kg, iv administered 24 hrs after tumor implantation one dose per two day for total of four treatment measured after 24 hrs last postdose relative to control
[6] = test system: Heps hepatoma (Mus musculus); test: Antitumor activity against murine Heps hepatoma cells transplanted in iv dosed Kunming mouse assessed as tumor growth inhibition administered 24 hrs after tumor implantation one dose per two day for total of four treatment measured after 24 hrs last postdose
HepG2 [7] = test: Induction of apoptosis in human HepG2 cells assessed as viable cells at 1 uM after 24 hrs using annexin V-propidium iodide staining by flow cytometry (reference value: 93.2%); type: functional; conditions: HepG2, 24 h, read-out: Activity
HepG2 [8] = test: Induction of apoptosis in human HepG2 cells assessed as appearance of necrosis at 4 uM after 24 hrs by light microscopy; type: functional, cell-based; procedure, shortened: as §2
HepG2 [9] = test: Induction of apoptosis in human HepG2 cells assessed as appearance of apoptotic bodies at 1 to 4 uM after 24 hrs using DAPI staining by fluorescent microscopy; type: functional, cell-based; procedure, shortened: as §2
HepG2 [10] = test: Induction of apoptosis in human HepG2 cells assessed as early apoptotic cells at 4 uM after 24 hrs using annexin V-propidium iodide staining by flow cytometry (reference value: 3%); type: functional
HepG2 [11] = test: Induction of apoptosis in human HepG2 cells assessed as decrease in bcl-2 expression at 1 uM after 24 hrs by Western blot analysis; type: functional, cell-based
Procedure, shortened: (§3)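 HepG2 cells treated 24 h at 1, 2 or 4 µM. Lysed in Tris-Cl pH 6.8 buffer containing SDS, glycerol, β-mercaptoethanol, PMSF and aprotinin; cleared at 12 000 × g, 15 min, 4 °C. Protein measured by BCA. Samples run on 15% SDS-PAGE, transferred to PVDF, probed overnight at 4 °C with primary antibodies against bcl-2, bax and pro-caspase-3, then IRDye 800 secondary 1 h at 37 °C.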

HepG2 [12] = test: Induction of apoptosis in human HepG2 cells assessed as effect on bax protein expression at 2 uM after 24 hrs by Western blot analysis; type: functional, cell-based; procedure, shortened: as §3
Mus musculus [13] = test: Toxicity in Kunming mouse xenografted with human HepG2 cells assessed as change in body weight at 50 mg/kg, iv administered 24 hrs after tumor implantation one dose per two day for total of four treatment measured after 24 hrs last postdose (reference value: 19.10 +/- 1.29 g); conditions: in vivo
HepG2 [14] = test: Induction of apoptosis in human HepG2 cells assessed as activation of caspase 3 at 1 to 4 uM after 24 hrs by colorimetric assay relative to control; type: functional
Procedure, shortened: (§4)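 Kit colorimetric caspase-3 test. HepG2 cells treated at 1, 2 or 4 µM for 24 h at 37 °C, then lysed on ice 20 min and centrifuged. Supernatant containing 200 µg total protein incubated with Ac-DEVD-pNA 4 h at 37 °C; absorbance read at 405 nm. Fold activity = OD treated / OD control; mean ± SD, t-test.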

HepG2 [15] = test: Induction of apoptosis in human HepG2 cells assessed as decrease in pro-caspase-3 expression at 4 uM after 24 hrs by Western blot analysis; type: functional, cell-based; procedure, shortened: as §3
HepG2 [16] = test: Induction of apoptosis in human HepG2 cells assessed as pre-necrotic cells at 4 uM after 24 hrs using annexin V-propidium iodide staining by flow cytometry (reference value: 0.5%); type: functional
[17] = test system: Heps hepatoma (Mus musculus); test: Antitumor activity against murine Heps hepatoma cells transplanted in Kunming mouse assessed as tumor growth inhibition at 50 mg/kg, iv administered 24 hrs after tumor implantation one dose per two day for total of four treatment measured after 24 hrs last postdose relative to control
HepG2 [18] = test: Induction of apoptosis in human HepG2 cells assessed as effect on bax protein expression at 4 uM after 24 hrs by Western blot analysis; type: functional, cell-based; procedure, shortened: as §3
HepG2 [19] = test: Induction of apoptosis in human HepG2 cells assessed as decrease in bcl-2 expression at 4 uM after 24 hrs by Western blot analysis; type: functional, cell-based; procedure, shortened: as §3
HepG2 [20] = test: Induction of apoptosis in human HepG2 cells assessed as effect on bax protein expression at 1 uM after 24 hrs by Western blot analysis; type: functional, cell-based; procedure, shortened: as §3
MCF7 = test: Antiproliferative activity against human MCF7 cells after 24 hrs by MTT assay; type: functional, cell-based; conditions: MCF7, 24 h
Procedure, shortened: (§5)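 Cells grown at 37 °C in humidified 5% CO2 with benzylpenicillin and streptomycin. Compounds came from 0.01 mol/L DMSO stocks and were tested at eight two-fold dilutions in triplicate, with medium-only controls, for 24 h. MTT absorbance was read at 570 nm. Survival = A_treatment/A_control × 100. IC50 is the concentration giving 50% viability inhibition, as the mean of two separate experiments.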

HepG2 [21] = test: Induction of apoptosis in human HepG2 cells assessed as pre-necrotic cells at 2 uM after 24 hrs using annexin V-propidium iodide staining by flow cytometry (reference value: 0.5%); type: functional
HepG2 [22] = test: Induction of apoptosis in human HepG2 cells assessed as viable cells at 2 uM after 24 hrs using annexin V-propidium iodide staining by flow cytometry (reference value: 93.2%); type: functional; conditions: HepG2, 24 h, read-out: Activity
BGC-823 = test: Antiproliferative activity against human BGC823 cells after 24 hrs by MTT assay; type: functional, cell-based; conditions: BGC-823, 24 h; procedure, shortened: as §5
HepG2 [23] = test: Induction of apoptosis in human HepG2 cells assessed as decrease in bcl-2 expression at 2 uM after 24 hrs by Western blot analysis; type: functional, cell-based; procedure, shortened: as §3
HepG2 [24] = test: Induction of apoptosis in human HepG2 cells assessed as decrease in pro-caspase-3 expression at 2 uM after 24 hrs by Western blot analysis; type: functional, cell-based; procedure, shortened: as §3
HepG2 [25] = test: Induction of apoptosis in human HepG2 cells assessed as viable cells at 4 uM after 24 hrs using annexin V-propidium iodide staining by flow cytometry (reference value: 93.2%); type: functional; conditions: HepG2, 24 h, read-out: Activity
HepG2 [26] = test: Induction of apoptosis in human HepG2 cells assessed as activation of caspase 3 after 24 hrs by colorimetric assay; type: functional, cell-based; procedure, shortened: as §4
HepG2 [27] = test: Induction of apoptosis in human HepG2 cells assessed as cell distortion at 4 uM after 24 hrs using by inverted light microscopy; type: functional, cell-based; procedure, shortened: as §2
HepG2 [28] = test: Induction of apoptosis in human HepG2 cells assessed as late apoptotic cells at 4 uM after 24 hrs using annexin V-propidium iodide staining by flow cytometry (reference value: 3.4%); type: functional
[29] = test system: Heps hepatoma (Mus musculus); test: Antitumor activity against murine Heps hepatoma cells transplanted in Kunming mouse assessed as tumor growth inhibition at 12.5 mg/kg, iv administered 24 hrs after tumor implantation one dose per two day for total of four treatment measured after 24 hrs last postdose relative to control
HepG2 [30] = test: Induction of apoptosis in human HepG2 cells assessed as cell membrane blebbing and shrinkage at 4 uM after 24 hrs using by inverted light microscopy; type: functional, cell-based; procedure, shortened: as §2
HepG2 [31] = test: Induction of apoptosis in human HepG2 cells assessed as early apoptotic cells at 2 uM after 24 hrs using annexin V-propidium iodide staining by flow cytometry (reference value: 3%); type: functional
Mus musculus [32] = test: Toxicity in Kunming mouse xenografted with human HepG2 cells assessed as change in body weight at 25 mg/kg, iv administered 24 hrs after tumor implantation one dose per two day for total of four treatment measured after 24 hrs last postdose (reference value: 20.20 +/- 1.14 g); type: organism-based; design: dose 25 mg/kg, route intravenous; conditions: in vivo
HepG2 [33] = test: Induction of apoptosis in human HepG2 cells assessed as bright condensed chromatin in nuclei at 1 uM after 24 hrs by fluorescence microscopy
HepG2 [34] = test: Cell cycle arrest in human HepG2 cells assessed as accumulation at G2/M phase at 1 uM after 24 hrs using propidium iodide by Flow cytometry; type: functional, cell-based; procedure, shortened: as §1
HepG2 [35] = test: Cell cycle arrest in human HepG2 cells assessed as accumulation at G2/M phase at 2 uM after 24 hrs using propidium iodide by Flow cytometry; type: functional, cell-based; procedure, shortened: as §1
Mus musculus [36] = test: Toxicity in Kunming mouse xenografted with human HepG2 cells assessed as change in body weight at 12.5 mg/kg, iv administered 24 hrs after tumor implantation one dose per two day for total of four treatment measured after 24 hrs last postdose (reference value: 20.20 +/- 1.99 g); type: organism-based; design: dose 12.5 mg/kg, route intravenous; conditions: in vivo
Mus musculus [37] = test: Toxicity in Kunming mouse xenografted with human HepG2 cells assessed as irritation on vein vascular at 12.5 to 50 mg/kg, iv administered 24 hrs after tumor implantation one dose per two day for total of four treatment measured after 24 hrs last postdose; type: organism-based; design: dose 12.5-50 mg/kg, route intravenous; conditions: in vivo
HepG2 [38] = test: Induction of apoptosis in human HepG2 cells assessed as late apoptotic cells at 2 uM after 24 hrs using annexin V-propidium iodide staining by flow cytometry (reference value: 3.4%); type: functional
HepG2 [39] = test: Induction of apoptosis in human HepG2 cells assessed as large proportion of cell became round in shape at 4 uM after 24 hrs […] by inverted light microscopy; type: functional, cell-based; procedure, shortened: as §2
HepG2 [40] = test: Induction of apoptosis in human HepG2 cells assessed as induction of cell integrity at 1 uM after 24 hrs by light microscopy; type: functional, cell-based; procedure, shortened: as §2
HepG2 [41] = test: Induction of apoptosis in human HepG2 cells assessed as early apoptotic cells at 1 uM after 24 hrs using annexin V-propidium iodide staining by flow cytometry (reference value: 3%); type: functional
HepG2 [42] = test: Induction of apoptosis in human HepG2 cells assessed as pre-necrotic cells at 1 uM after 24 hrs using annexin V-propidium iodide staining by flow cytometry (reference value: 0.5%); type: functional
HepG2 [43] = test: Induction of apoptosis in human HepG2 cells assessed as decrease in pro-caspase-3 expression at 1 uM after 24 hrs by Western blot analysis; type: functional, cell-based; procedure, shortened: as §3
SMMC-7721 = test: Antiproliferative activity against human SMMC7721 cells after 24 hrs by MTT assay; type: functional, cell-based; conditions: SMMC-7721, 24 h; procedure, shortened: as §5

CC(C)=CCC12OC(C)(C)C3CC(C=C4C(=O)c5c(O)cccc5OC431)C2=O (stereo unspecified)
Activity (HepG2 [1]): Active | pIC50 (HepG2 [2]): 5.63 | Activity (HepG2 [3]): 4.8% | Activity (HepG2 [4]): Active | inhibition in vivo at 25 mg/kg [5]: 32.3% | inhibition [6]: Dose-dependent effect | viability at 1 µM (HepG2 [7]): 86.3% | Activity (HepG2 [8]): Active | Activity (HepG2 [9]): Active | Activity (HepG2 [10]): 23.3% | Activity (HepG2 [11]): Active | Activity (HepG2 [12]): inactive | Activity (Mus musculus [13]): 24.7 g | fold change (FC) (HepG2 [14]): 3 | Activity (HepG2 [15]): Active | Activity (HepG2 [16]): 1.1% | inhibition in vivo at 50 mg/kg [17]: 49.2% | Activity (HepG2 [18]): inactive | Activity (HepG2 [19]): Active | Activity (HepG2 [20]): inactive | pIC50 (MCF7): 5.04 | Activity (HepG2 [21]): 1.1% | viability at 2 µM (HepG2 [22]): 71.9% | pIC50 (BGC-823): 5.44 | Activity (HepG2 [23]): Active | Activity (HepG2 [24]): Active | viability at 4 µM (HepG2 [25]): 68.2% | Activity (HepG2 [26]): Dose-dependent effect | Activity (HepG2 [27]): Active | Activity (HepG2 [28]): 7.4% | inhibition in vivo at 12.5 mg/kg [29]: 14.9% | Activity (HepG2 [30]): Active | Activity (HepG2 [31]): 18.9% | Activity (Mus musculus [32]): 29.4 g | Activity (HepG2 [33]): Active | Activity (HepG2 [34]): Active | Activity (HepG2 [35]): Active | Activity (Mus musculus [36]): 26.3 g | Activity (Mus musculus [37]): Non-toxic | Activity (HepG2 [38]): 8.1% | Activity (HepG2 [39]): Active | Activity (HepG2 [40]): Active | Activity (HepG2 [41]): 8.1% | Activity (HepG2 [42]): 0.8% | Activity (HepG2 [43]): Active | pIC50 (SMMC-7721): 5.09

Source: ChEMBL document CHEMBL1759837, “Studies on chemical modification and biology of a natural product, gambogic acid (III): determination of the essential pharmacophore for biological activity” (Eur J Med Chem, 2011)
